KCNQ1 inh – blocks the human KCNQ1 potassium channel; P51787; CHO-K1 KCNQ1, FluxOR thallium flux fluorescence; hits give high values; B-score at 10 µM; actives 1.3% (n = 310,000); AID 2642;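 active means compounds whose thallium flux B-score, printed positive for inhibition, exceeds three library SD while starting fluorescence stays within three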;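 further: channel opened by potassium depolarization with thallium stimulus after 20 min compound exposure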
KCNQ1 act – potentiators or activators of human KCNQ1 potassium channel. P51787. CHO-K1 KCNQ1, thallium flux FluxOR fluorescence; hits give high values. B-score at 10 µM. actives 0.35% (n = 310,000);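 active means fluorescence ratio B-score, a plate-corrected score, at least three library SD, with initial intensity B-score within 5 SD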
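System: CHO-K1 cells stably expressing KCNQ1 / Medium: assay buffer for compound exposure, DMSO matched across wells / Reagent: thallium- and potassium-containing depolarizing buffer / Compound: one concentration, matched DMSO / Incubation: 20 min compound pretreatment at room temperature / Measured by: kinetic FluxOR fluorescence, 10 s baseline plus 110 s post-stimulus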
KCNK3 block – human KCNK3 channel inhibition, primary screen | O14649 | CHO-KCNK3 thallium flux, FluxOR fluorescence; hits give low values | B-score at 10 µM | actives 0.84% (n = 340,000);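 active means B-score under library mean minus 4 SD, starting fluorescence ratio at most library mean plus 5 SD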;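 further: more negative B-score means stronger inhibition of thallium flux through KCNK3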
Target sequence (O14649 whole entry, looked up): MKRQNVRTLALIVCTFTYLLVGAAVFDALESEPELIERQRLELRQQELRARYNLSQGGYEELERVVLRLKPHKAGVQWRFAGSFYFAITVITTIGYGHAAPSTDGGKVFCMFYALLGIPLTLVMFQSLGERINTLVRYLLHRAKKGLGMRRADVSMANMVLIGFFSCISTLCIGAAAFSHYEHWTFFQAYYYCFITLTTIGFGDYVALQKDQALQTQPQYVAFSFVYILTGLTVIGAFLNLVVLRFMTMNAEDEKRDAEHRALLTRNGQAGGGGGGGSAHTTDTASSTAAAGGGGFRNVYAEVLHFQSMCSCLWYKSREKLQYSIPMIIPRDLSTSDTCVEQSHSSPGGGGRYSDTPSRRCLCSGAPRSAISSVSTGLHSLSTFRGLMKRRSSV
KCNK9 block – blocks the human KCNK9 two-pore domain potassium channel | Q9NPC2 | HEK293 KCNK9, FluxOR thallium flux fluorescence; hits give low values | B-score at 10 µM | actives 1.2% (n = 310,000);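 active means ratio B-score over 3 SD below the library mean, with starting fluorescence within 5 SD of its mean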;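 further: negative B-score means less thallium flux so channel inhibition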
hERG protect – compounds protecting human hERG from proarrhythmic drug block; activation (rescue from dofetilide block), less the hit threshold, % at 10 µM; actives 0.51% (n = 310,000); AID 1511; CHO-hERG, FluxOR thallium flux, dofetilide IC70 present;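 active means activation above the mean of controls blocked by dofetilide plus 5 SD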;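 further: thallium influx through hERG after potassium depolarization seen as dye fluorescence rise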
Kir21 block – Kir2.1 (mouse) channel inhibition | B-score at 10 µM | actives 0.85% (n = 310,000) | HEK293-Kir2.1, FluxOR thallium flux fluorescence; hits give low values | AID 1672;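 active means fluorescence ratio B-score at or below minus 3 SD of library scores, with starting-brightness B-score within 2 SD, cut at about -4.2 in these data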;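 further: channel flux triggered by added potassium and thallium sulfate stimulus; B-score of peak minus minimum fluorescence over baseline after thallium stimulus; more negative B-score means stronger Kir2.1 block with less thallium influx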
* = called active by the depositor; i = inactive; . = no result given. An excerpt weighted towards active compounds, which were near 3.7% of everything screened.

SMILES	KCNQ1 inh	KCNQ1 act	KCNK3 block	KCNK9 block	hERG protect	Kir21 block
N#Cc1cccnc1N1CCC(C(N)=O)CC1	i	i	i	i	-13	-1
Cc1ccc(C(NC(=O)NC(C)c2ccccc2)C(Cl)(Cl)Cl)cc1F (stereo unspecified)	7*	i	i	i	-3	3.2
CC1(C)CC(=O)C2=C(C1)OC(N)=C(C#N)C2c1cc2c(cc1[N+](=O)[O-])OCO2 (stereo unspecified)	10*	i	i	i	-24	-11
Cc1cc(C)n(-c2nnc(C)n2/N=C/c2ccc(O)cc2)n1	i	i	i	i	-5	2.9
CC(=O)c1cccc(NC(=S)NCCCCc2ccccc2)c1	6*	i	i	i	-9	-1.4
COc1ccccc1C(=O)NNC(=S)NC(=O)c1cccs1	i	10*	i	i	-19	-0.02
CS(=O)(=O)Nc1nc2n(n1)C(c1ccccc1)C=C(c1ccc(Br)cc1)N2 (stereo unspecified)	12*	i	i	i	-17	-4.4
COC(=O)C1=C(C)NC(=O)/C1=C\c1cc(C)n(-c2cccc(C)c2)c1C	9*	i	i	i	-17	2.3
O=C(c1nc2ccccn2c1CNCCn1ccc2ccccc21)N1CCOCC1	i	i	i	i	-8	1.8
COC(=O)CCC(NS(=O)(=O)OCC(Cl)(Cl)Cl)c1ccccc1 (stereo unspecified)	i	i	i	i	-8	-3.5
O=C(Nc1ccc(C(=O)Oc2ccccc2)c(O)c1)c1ccccc1	i	i	i	-7.2*	-1	0.7
CC/C(=C1/C(=O)CC(C)(C)C(C(=O)OC)C1=O)N1CCCC1 (stereo unspecified)	i	i	i	i	-6	2.3
O=C(/C=C/c1cc(Br)ccc1O)c1ccco1	i	i	-9.8*	i	-23	-5.9*
COCCNC(=O)CN1C(=O)COc2ccc(S(=O)(=O)N3CCCCCC3)cc21	i	i	i	i	-9	-1.9
Cc1onc(-c2ccccc2)c1CNS(=O)(=O)c1ccc(F)cc1F	i	i	i	i	-11	-4
COc1ccc(C(=O)N2CCN(c3ccc(N4CCOCC4)nn3)CC2)cc1OC	i	i	i	i	-12	-0.55
CCN(c1ccccc1)S(=O)(=O)c1ccc(NC(=S)NC(=O)c2ccc(Br)o2)cc1	i	12*	i	i	11*	-0.54
Cc1cc(=O)oc2cc(OCC(=O)c3ccc4c(c3)NC(=O)CO4)ccc12	i	i	i	i	-9	-0.19
CC(C)(C)c1ccc(CN(Cc2ccccc2)C(c2ccccn2)c2nnnn2C(C)(C)C)cc1 (stereo unspecified)	i	i	i	-7.4*	-8	-0.78
NS(=O)(=O)c1ccc(-n2nncc2-c2ccco2)cc1	i	i	i	i	-5	1.3
Cn1c(NC(=O)/C=C\c2ccccc2)cc(=O)n(C)c1=O	i	i	i	i	-14	0.13
Cc1ccccc1Cn1ccc(NC(=O)c2cnn3c(C(F)(F)F)cc(-c4ccco4)nc23)n1	i	i	i	-7.6*	-15	-0.15
CCOC(=O)c1sc(NC(=O)c2cc(-c3ccc(C)cc3)nc3ccccc23)c(C#N)c1C	7*	i	i	i	-19	-1.2
CC1=C(C(=O)Nc2cccc(C(=O)N3CCC(C(N)=O)CC3)c2)SCCO1	i	i	i	i	-5	1.1
Cc1cccc(CSC(Nc2ccc(F)cc2)=C(C#N)C#N)c1	8*	i	i	i	-19	-4.5*
SMILES	KCNQ1 inh	KCNQ1 act	KCNK3 block	KCNK9 block	hERG protect	Kir21 block
Cc1ccsc1C1C(C#N)=C(N)N(N(C)C)C2=C1C(=O)CCC2 (stereo unspecified)	i	i	i	i	7.9*	0.85
O=C(O)c1cc([N+](=O)[O-])ccc1N1CCCCC1	i	i	i	i	-3	-0.41
COC(=O)c1[nH]c2ccc(C)cc2c1NS(=O)(=O)c1ccc(F)cc1	i	i	i	i	-14	-5.3*
CN(CCOCCOc1ccc(Cl)cc1Br)Cc1ccccc1	i	i	i	i	-14	-7.3*
Cc1cc(N/N=C2\CC(C)CC(C)(C)C2)nc2ccccc12 (stereo unspecified)	14*	i	i	i	-24	0.22
CC(C)N1CCC(=NNC(=O)c2cccs2)CC1	i	i	i	i	-10	0.02
Cn1nc(C(=O)NCCOc2ccccc2)c2ccccc2c1=O	i	i	i	i	-12	-0.22
CC(C)C[C@@H](CN)NC(=O)c1nc[nH]c1C(=O)N[C@@H](CC(C)C)C(=O)CNC[C@H](C)NC(=O)c1nc[nH]c1C(=O)N[C@@H](C)C(=O)O	.	.	i	.	.	.
Cc1cc(-c2onc3ccc(Cl)cc23)ccc1O	i	i	i	i	-4	-1.9
O=C(NC(=S)Nc1nc2ccc(F)cc2s1)c1ccco1	i	47*	i	i	40*	0.15
CCNC(=S)N1CCN(c2nc(CC)nc3sc4c(c23)CCCC4)CC1	i	i	-12*	i	-14	-0.59
Cc1cc2c(=Cc3ccc(N(C)C)cc3)c3ccccc3n2[n+]1C	.	.	-10*	.	.	.
COC(=O)CC1C(=O)NCCN1C(=O)CSc1nc2ccccc2c(=O)n1CC(C)C (stereo unspecified)	i	i	i	i	-5	-0.88
CC(C)(C)c1nc(SCC(=O)N2CCCC2)c2ccccc2n1	i	i	i	i	-8	-0.86
CC1(c2nnc(-c3ccc(Cl)cc3)o2)CC(c2c(Cl)cccc2Cl)=NO1 (stereo unspecified)	i	i	i	-7.6*	-4	-0.58
CCCCn1c(=O)[nH]c(=O)c2c1nc(Cn1ncc(Cl)c(Cl)c1=O)n2CCC	i	11*	i	i	-17	0.06
CCc1ccc(CN(C)C(=O)c2cc(COc3ccc(OC)cc3Cl)on2)nc1	i	i	i	i	-5	-2.4
O=C1CCC(C(=O)N2CCCCO2)CN1Cc1cccc(F)c1 (stereo unspecified)	i	i	i	i	-5	0.48
COc1ccc(CCNC(=O)C2CCCN(S(=O)(=O)c3ccc(F)cc3)C2)cc1OC (stereo unspecified)	i	i	i	i	-13	1.2
O=C(COC(=O)C1CC2CCCC(C1)C2=O)NNC(=O)c1ccccc1F (stereo unspecified)	i	i	i	i	-14	1.5

Screening results: PubChem, Johns Hopkins Ion Channel Center
